SR-BI DiI inh – blocks mouse SR-BI lipid uptake from DiI-HDL; ldlA[mSR-BI] CHO cells, DiI-HDL uptake fluorescence, 3 h; inhibition, % at 12.5 µM; 320,000 compounds, 0.96% hits;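 active means mean replicate inhibition of at least 70% and a set share of replicates each scoring 70 or more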
Target sequence (Q61009 whole entry, looked up): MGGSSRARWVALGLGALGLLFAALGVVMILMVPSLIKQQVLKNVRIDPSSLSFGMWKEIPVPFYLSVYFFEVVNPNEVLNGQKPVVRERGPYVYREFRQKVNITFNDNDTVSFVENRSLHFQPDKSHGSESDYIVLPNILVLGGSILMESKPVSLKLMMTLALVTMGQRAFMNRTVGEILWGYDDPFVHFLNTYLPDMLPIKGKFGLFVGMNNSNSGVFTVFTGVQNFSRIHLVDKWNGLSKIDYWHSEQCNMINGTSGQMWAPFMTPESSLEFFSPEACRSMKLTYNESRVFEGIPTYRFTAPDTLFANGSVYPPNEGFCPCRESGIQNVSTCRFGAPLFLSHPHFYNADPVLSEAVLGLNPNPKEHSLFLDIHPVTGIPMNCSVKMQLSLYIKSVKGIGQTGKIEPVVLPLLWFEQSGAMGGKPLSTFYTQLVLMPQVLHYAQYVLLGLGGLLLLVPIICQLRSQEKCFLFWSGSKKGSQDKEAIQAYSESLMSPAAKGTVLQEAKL
Kir21 inh – Kir2.1 (mouse) channel inhibition; HEK293-Kir2.1, FluxOR thallium flux fluorescence; hits give low values; B-score at 10 µM; 310,000 compounds, 0.85% hits; AID 1672;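 active means fluorescence ratio B-score at or below minus 3 SD of library scores, with starting-brightness B-score within 2 SD, cut at about -4.2 in these data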;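 further: channel flux triggered by added potassium and thallium sulfate stimulus; B-score of peak minus minimum fluorescence over baseline after thallium stimulus; more negative B-score means stronger Kir2.1 block with less thallium influx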
TMEM16A act – activators or potentiators of mouse TMEM16A chloride channel; B-score at 10 µM; AID 623877; 340,000 compounds, 0.3% hits; HEK293 TMEM16A/YFP-H148Q/I152L, iodide quench fluorescence; hits give low values;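 active means fluorescence-ratio B-score plate-corrected deviation score at least 3 library SD below zero, with starting fluorescence score within 5 deviations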;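 further: channel opened by trigger with iodide after compound preincubation; score built on the fluorescence ratio of max minus min over baseline; more negative score means more quench and so TMEM16A activation or potentiation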
FID counter – displaces DNA intercalator in HCV helicase counter-screen | inhibition, % at 7.9 µM | 290,000 compounds, 0.17% hits | DNA fluorescent intercalator displacement, fluorescence | AID 1845; in the data active means inhibition above about 37%;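 further: higher means more ethidium bromide displaced from hairpin DNA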
SR-BI uptake up – activators of SR-BI mediated HDL lipid uptake | CHO ldlA[mSR-BI] cells, DiI-HDL uptake fluorescence, 3 h; 100 = double the neutral-control signal | AID 504775 | activation, % at 12.5 µM | 320,000 compounds, 0.096% hits;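 active means mean replicate activation of at least 60% and every replicate at or above 60%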
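Assay system: LDL receptor-deficient CHO ldlA cells overexpressing murine SR-BI / Medium: BSA-supplemented, HEPES-buffered Ham's F12, pH 7.4 / Probe or stimulus: DiI-labelled HDL at 10 µg/mL final / Timing: compound with DiI-HDL co-incubation, 3 h at 37 °C / Technique: bottom-read cell fluorescence after medium removal, ex 550/em 595 nm / Measure: HDL uptake via cellular fluorescence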
ANO1 block – blocks the mouse calcium-activated chloride channel TMEM16A; 310,000 compounds, 1.2% hits; normalized B-score (activity score, 25-100; higher = stronger inhibition) at 10 µM; Q8BHY3; HEK293 TMEM16A/YFP iodide influx fluorescence, ionomycin; AID 588511;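 active means ratio plate-corrected score three or more library SD toward inhibition, starting fluorescence score within five deviations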;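 further: score derived from kinetic fluorescence span divided by baseline fluorescence per well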
Numbers stand for hits. A selection: hits, their analogues and other compounds. The true share with any hit is near 3%.

`COc1ccc([C@H]2C(C(=O)O)=C[C@@H](CC3CCCC3)N2S(=O)(=O)c2ccc(C)cc2)cc1OC` gave SR-BI DiI inh inactive and SR-BI uptake up inactive.
Screening Cc1ccn(CCNC(=O)C2CCC(=O)N(CCc3ccc(Cl)cc3)C2)n1 (stereo unspecified) returned SR-BI DiI inh inactive, Kir21 inh inactive, TMEM16A act inactive, FID counter inactive, SR-BI uptake up inactive and ANO1 block inactive.
Screening COC(=O)C1=C(C(=O)OC)[C@@H]2Nc3ccccc3[C@@]23C[C@@H](C(=O)OC)N(C(=O)C2CCC2)C3=N1 returned SR-BI DiI inh inactive, Kir21 inh inactive, TMEM16A act inactive, SR-BI uptake up inactive and ANO1 block inactive.
Screening CCCCCCCCC1=NCCc2c1[nH]c1ccccc21 returned SR-BI DiI inh inactive, Kir21 inh -7.81, TMEM16A act inactive, FID counter inactive, SR-BI uptake up inactive and ANO1 block inactive.
O=C(O)C1C2C=CC(C2)C1C(=O)NCc1cccs1 (stereo unspecified) was read as SR-BI DiI inh inactive, Kir21 inh inactive, TMEM16A act inactive, FID counter inactive, SR-BI uptake up inactive and ANO1 block inactive.
Screening CCN(CC)c1ccc(C(=C2C=CC(=[N+](CC)CC)C=C2)c2ccc(N(CC)CC)cc2)cc1 returned SR-BI DiI inh 89, TMEM16A act -6.6 and SR-BI uptake up inactive.
Cc1ccc(NC(=O)c2cc(NC(=O)c3ccco3)ccc2N2CCOCC2)cc1 was read as SR-BI DiI inh inactive, Kir21 inh inactive, TMEM16A act inactive, FID counter inactive, SR-BI uptake up inactive and ANO1 block inactive.
Screening Cc1nc2ccc(OC(=O)c3ccccc3)cc2s1 returned SR-BI DiI inh inactive, Kir21 inh -4.79, TMEM16A act inactive, FID counter inactive, SR-BI uptake up inactive and ANO1 block inactive.
CCN(C(=O)CN1CCC(C(=O)OC)CC1)c1c(N)n(Cc2ccccc2)c(=O)[nH]c1=O was read as SR-BI DiI inh inactive, TMEM16A act inactive and SR-BI uptake up inactive.
`CCCCn1cnc2c(sc3nc4c(cc32)CSC(C)(C)C4)c1=O` gave SR-BI DiI inh inactive, Kir21 inh inactive, TMEM16A act inactive, FID counter inactive, SR-BI uptake up inactive and ANO1 block inactive.
Screening COc1cc(CN(C)CCc2ccccc2)ccc1OCc1ccccc1 returned SR-BI DiI inh inactive, Kir21 inh -7.62, TMEM16A act inactive, FID counter inactive, SR-BI uptake up inactive and ANO1 block inactive.
`CCOc1ccc(-c2c(C(=O)N/N=C/c3sccc3C)nnn2-c2nonc2N)cc1` gave SR-BI DiI inh 87, Kir21 inh inactive, TMEM16A act inactive, FID counter inactive, SR-BI uptake up inactive and ANO1 block inactive.
Screening Cc1ccc(S(=O)(=O)N2CCOCC2)cc1C(=O)NCCc1ccc(Cl)cc1 returned SR-BI DiI inh inactive, TMEM16A act inactive and SR-BI uptake up inactive.
For Cc1nc(NC(=O)CC(C)C)sc1-c1csc(Nc2ccc(Cl)cc2)n1 the results were SR-BI DiI inh 73.1, Kir21 inh inactive, TMEM16A act inactive, FID counter inactive, SR-BI uptake up inactive and ANO1 block inactive.
For COc1ccc(-c2nc(-c3cccs3)c(-c3cccs3)[nH]2)cc1O the results were SR-BI DiI inh inactive, Kir21 inh -5.6, TMEM16A act inactive, FID counter inactive, SR-BI uptake up inactive and ANO1 block inactive.
Screening COc1ccc(OC)c(/C=C2\SC(N3CCCC(C)C3)=NC2=O)c1 (stereo unspecified) returned SR-BI DiI inh inactive, Kir21 inh inactive, TMEM16A act inactive, FID counter inactive, SR-BI uptake up inactive and ANO1 block 100.
CC(C(=O)NCCCc1ccccc1)n1cccc1C(=O)c1ccccc1 (stereo unspecified) was read as SR-BI DiI inh inactive, Kir21 inh -6.4, TMEM16A act inactive, FID counter inactive, SR-BI uptake up inactive and ANO1 block inactive.
Cc1c(NC(=O)c2ccc(NS(=O)(=O)c3ccccc3)cc2)c(=O)n(-c2ccccc2)n1C was read as SR-BI DiI inh inactive, Kir21 inh inactive, TMEM16A act inactive, FID counter inactive, SR-BI uptake up inactive and ANO1 block inactive.
CCN(CC)c1ccc(C=C2SC(=S)NC2=O)cc1 was read as SR-BI DiI inh inactive, TMEM16A act -5.1 and SR-BI uptake up inactive.
`CCCCNC(=O)c1ccc(CS(=O)(=O)c2cccc(C(F)(F)F)c2)o1` gave SR-BI DiI inh inactive, Kir21 inh inactive, TMEM16A act inactive, FID counter inactive, SR-BI uptake up inactive and ANO1 block inactive.
CCn1c2ccccc2c2cc(Nc3cc(C)nc4ncnn34)ccc21 was read as SR-BI DiI inh inactive, Kir21 inh -7.61, TMEM16A act inactive, FID counter inactive, SR-BI uptake up inactive and ANO1 block inactive.
Screening CCOc1ccccc1NC(=O)Cn1nnc(C(=O)NCCc2ccc(OCC)c(OCC)c2)c1N returned SR-BI DiI inh 85.4, Kir21 inh inactive, TMEM16A act inactive, FID counter inactive, SR-BI uptake up inactive and ANO1 block inactive.
COC(=O)c1cc(C(=O)Nc2nc3ccccc3[nH]2)cc([N+](=O)[O-])c1 was read as SR-BI DiI inh 80, Kir21 inh inactive, TMEM16A act inactive, FID counter inactive, SR-BI uptake up inactive and ANO1 block inactive.
O=C(CC(Nc1ccccc1)c1ccc(F)cc1)c1ccccc1 (stereo unspecified) was read as SR-BI DiI inh inactive, Kir21 inh -5.5, TMEM16A act inactive, FID counter inactive, SR-BI uptake up inactive and ANO1 block inactive.
`CCN1C(=O)CS/C1=N\S(=O)(=O)c1ccc(Cl)cc1` gave SR-BI DiI inh inactive, Kir21 inh inactive, TMEM16A act inactive, FID counter inactive, SR-BI uptake up inactive and ANO1 block inactive.
`CCOP(=O)(Nc1cccc2oc(=O)c3ccccc3c12)OCC` gave SR-BI DiI inh inactive, TMEM16A act inactive and SR-BI uptake up inactive.
For O=C(C#Cc1ccccc1)c1ccco1 the results were SR-BI DiI inh inactive, Kir21 inh inactive, TMEM16A act inactive, FID counter inactive, SR-BI uptake up inactive and ANO1 block inactive.
For Cc1cc(C)n(-c2ccc(C(=O)Nc3ccccc3N3CCOCC3)cc2)n1 the results were SR-BI DiI inh 80, Kir21 inh inactive, TMEM16A act inactive, FID counter inactive, SR-BI uptake up inactive and ANO1 block inactive.
For CON(C)c1nc(OCCNC(=O)OCc2ccc(Cl)cc2Cl)nc(N(C)C)n1 the results were SR-BI DiI inh inactive, Kir21 inh -4.3, TMEM16A act inactive, FID counter inactive, SR-BI uptake up inactive and ANO1 block inactive.

Screening results deposited in PubChem BioAssay by several laboratories.
